For six compounds, MIC results are on record in ChEMBL document CHEMBL4339256, “Antibacterial Salinaphthoquinones from a Strain of the Bacterium Salinispora arenicola Recovered from the Marine Sediments of St. Peter and St. Paul Archipelago, Brazil” (2019).

The source made the active and inactive calls. The rule behind the calls is not given here.

In assay [1] the test system is Staphylococcus aureus. The assay is described as follows: Antimicrobial activity against methicillin-resistant Staphylococcus aureus ATCC 43300 assessed as inhibition of microbial growth incubated for 24 hrs by broth microdilution assay. The format is functional. A digest of the protocol: (§1)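 Strains pre-grown on Mueller Hinton agar 24 h at 35 ± 2 °C aerobically; colonies suspended in 0.85% NaCl, then diluted in Mueller Hinton broth to a final 5 × 10^5 CFU/mL. Broth microdilution per CLSI (2015) with 2-fold serial compound dilutions; rifampicin positive control. Incubated as above; MIC read as lowest concentration with no visible growth.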

The test system of assay [2] is Enterococcus faecalis. The assay is described as follows: Antimicrobial activity against vancomycin-resistant Enterococcus faecalis ATCC 51212 assessed as inhibition of microbial growth incubated for 24 hrs by broth microdilution assay. Format: functional. A digest of the protocol:
as §1
On the technique in general: Dilution methods test growth across graded concentrations, often in twofold steps.

The test system of assay [3] is Staphylococcus aureus. The assay can be described thus: Antimicrobial activity against Staphylococcus aureus ATCC 29213 assessed as inhibition of microbial growth incubated for 24 hrs by broth microdilution assay. The format is functional. A digest of the protocol:
(§2)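 Strains first grown on Mueller Hinton agar 24 h at 35 ± 2 °C, aerobic. Colonies were suspended in sterile 0.85% (w/v) NaCl and diluted into Mueller Hinton broth to a final 5 × 10^5 CFU/mL. Broth microdilution followed CLSI (2015), with 2-fold serial dilutions of compound and rifampicin as positive control. Plates were incubated under the same conditions. MIC was read as the lowest concentration with no visible growth.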

Assay [4] concerns Escherichia coli. The assay is described as follows: Antimicrobial activity against Escherichia coli ATCC 25922 assessed as inhibition of microbial growth incubated for 24 hrs by broth microdilution assay. Format: functional, organism-based. A digest of the protocol: as §2
Assay [5] relates to Enterococcus faecalis. The assay is described as follows: Antimicrobial activity against Enterococcus faecalis ATCC 29212 assessed as inhibition of microbial growth incubated for 24 hrs by broth microdilution assay. Format: functional. A digest of the protocol:
as §2

For orientation: MIC means the least concentration at which growth counts as inhibited. Take `Cc1cc2c(c(O)c1O)C(=O)C=C(N)C2=O`: the MIC result in assay [1], in assay [2], in assay [3] and in assay [4] was “inactive” throughout. In assay [5] (ATCC 29212, 24 h), the MIC came out at 16 µg/mL.
Consider `Cc1cc(C)c(=O)oc1-c1c(O)c(C)cc2c1C(=O)C(N)=CC2=O`, for which the MIC entry in assay [1], in assay [2] and in assay [3] was “inactive” in each case. Moreover, the MIC in assay [5] (ATCC 29212, 24 h) came to 125 µg/mL.
With `CC(=O)CC1(C)Oc2c(C)cc3c(c2C1=O)C(=O)C=C(N)C3=O` (stereo unspecified), the MIC in assay [1] (ATCC 43300, 24 h) worked out at 125 µg/mL; in assay [2] (ATCC 51212, 24 h) it was 125 µg/mL; in assay [3] (ATCC 29213, 24 h), 125 µg/mL; in assay [5] (ATCC 29212, 24 h), 125 µg/mL.
In the case of `Cc1cc2c(c(C(=O)[C@@H](C)C3OC4[C@H](C)C(OC(=O)[C@H]4C)C3C)c1O)C(=O)C=C(N)C2=O` (stereo partly specified), the MIC result in assay [1], in assay [2], in assay [3] and in assay [5] was “inactive” each time.
Turning to `CO[C@H]1/C=C/O[C@@]2(C)Oc3c(C)c(O)c4c(O)c(c(/C=N/N5CCN(C)CC5)c(O)c4c3C2=O)NC(=O)/C(C)=C\C=C\[C@H](C)[C@H](O)[C@@H](C)[C@@H](O)[C@@H](C)[C@H](OC(C)=O)[C@@H]1C` [RIFAMPIN], the MIC in assay [1] (ATCC 43300, 24 h) was at most 0.03 µg/mL; in assay [2] (ATCC 51212, 24 h), at most 0.03 µg/mL; in assay [3] (ATCC 29213, 24 h), at most 0.03 µg/mL; in assay [5] (ATCC 29212, 24 h), at most 0.03 µg/mL.
Turning to `Cc1cc(C)c(=O)oc1-c1c(O)c(C)cc2c1C(=O)C=C(N)C2=O`, the MIC worked out at 62 µg/mL in assay [1] (ATCC 43300, 24 h); 125 µg/mL in assay [2] (ATCC 51212, 24 h); 31 µg/mL in assay [3] (ATCC 29213, 24 h); 16 µg/mL in assay [5] (ATCC 29212, 24 h). The MIC result in assay [4] was “inactive”.
